Measurements reported in ChEMBL document CHEMBL4613293, “Pyridobenzothiazolones Exert Potent Anti-Dengue Activity by Hampering Multiple Functions of NS5 Polymerase” (ACS Med Chem Lett, 2020).
Activity calls are given as the source filed them. The calls are words filed in the database; no cut-off is given here.

Columns and labels:
[1] = Cytotoxicity against human HuH7 cells assessed as reduction in cell viability incubated for 48 hrs by CellTiter Glo Luminescent assay; assay type: cell-based, Huh-7
Procedure, shortened: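 HuH7 viability was read by CellTiter-Glo luminescence in parallel with the infection dose–response. CC50 is the concentration reducing viability by 50%.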

[2] = test system: dengue virus type 2; assay: Antiviral activity against Dengue virus 2 EDEN 3295 infected in human HuH7 cells assessed as reduction in virus replication incubated for 48 hrs by plaque reduction assay; assay type: functional, organism-based; settings: EDEN 3295, Huh-7, 48 h
Procedure, shortened: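 DENV2 EDEN 3295 in human hepatoma HuH7 cells, treated 48 h. Infectious virus quantified by plaque assay. Dose–response from 0.01 to 100 μM after an initial 10 μM screen. EC50 is the concentration giving 50% inhibition of replication, reported as average ± SD of two independent experiments.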

[3] = Inhibition of Dengue virus full length NS2b-NS3/NS5 interaction incubated for 1 hr by ELISA
Procedure, shortened: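 Competitive ELISA measuring DENV NS3–NS5 binding across compound concentrations. IC50 reported as average ± SD from one experiment in duplicate.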

[4] = test system: dengue virus type 2; assay: Inhibition of Dengue virus NS5 RNA-dependent RNA polymerase assessed as reduction in de novo initiation activity at 30 uM incubated for 1 hr relative to control
Procedure, shortened: (§1)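 Purified recombinant full-length DENV2 NS5 polymerase was tested in two formats: primer-independent (de novo initiation) and primer-dependent (elongation). Compound at a single 30 μM; % inhibition reported.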

[5] = Selectivity index, ratio of CC50 for human HuH7 cells to EC50 for Zika virus H/PF/2013 infected in human HuH7 cells; assay type: toxicity, cell-based; settings: read-out: Ratio CC50/EC50
Procedure, shortened: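 Selectivity index is CC50 (CellTiter-Glo, HuH7) divided by EC50 (plaque assay, ZIKV H/PF/2013, 24 h, HuH7).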

[6] = Inhibition of Dengue virus NS5 RNA-dependent RNA polymerase assessed as reduction in elongation activity incubated for 1 hr; set-up: species or system dengue virus type 2
Procedure, shortened: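 Elongation (primer-dependent) activity of purified recombinant full-length DENV2 NS5 was measured over a concentration series with fluorescence read-out. Compound-only wells corrected for autofluorescence. IC50 is 50% inhibition of elongation, average ± SD from one experiment in duplicate.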

[7] = Selectivity index, ratio of CC50 for human HuH7 cells to EC50 for Dengue virus 2 EDEN 3295 infected in human HuH7 cells; assay type: toxicity, cell-based; settings: read-out: Ratio CC50/EC50
Procedure, shortened: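 Selectivity index is CC50 (CellTiter-Glo, HuH7) divided by EC50 (plaque assay, DENV2 EDEN 3295, 48 h, HuH7).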

[8] = test system: dengue virus type 2; assay: Inhibition of Dengue virus NS5 RNA-dependent RNA polymerase assessed as reduction in elongation activity at 30 uM incubated for 1 hr relative to control; procedure, shortened: as §1
[9] = test system: Zika virus; assay: Antiviral activity against Zika virus H/PF/2013 infected in human HuH7 cells assessed as reduction in virus replication incubated for 24 hrs by plaque reduction assay; assay type: functional, organism-based; settings: H/PF/2013, Huh-7, 24 h
Procedure, shortened: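 ZIKV H/PF/2013 in HuH7 cells, treated 24 h. Titres read by plaque assay. EC50 is the concentration giving 50% inhibition of replication, reported as average ± SD of two independent experiments.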

[10] = test system: dengue virus type 2; assay: Antiviral activity against Dengue virus 2 EDEN 3295 clone 4_R infected in human HuH7 cells assessed as reduction in viral titer over 10 passages incubated for 72 hrs by resistance development assay; assay type: functional, organism-based; settings: EDEN 3295, Huh-7, 72 h
Procedure, shortened: (§2)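 Virus came from HuH7 serial passage under increasing compound concentrations (72 h each, to P10) and was expanded in C6/36 cells. P10 parental DENV2 or resistant-clone virus was then tested dose-dependently in HuH7 cells with 48 h compound treatment, measuring viral inhibition. Single experiment with duplicates.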

[11] = test system: dengue virus type 1; assay: Antiviral activity against Dengue virus 1 infected in human HuH7 cells assessed as reduction in virus replication incubated for 48 hrs by plaque reduction assay; assay type: functional, organism-based; settings: Huh-7, 48 h
[12] = test system: dengue virus type 2; assay: Antiviral activity against Dengue virus 2 EDEN 3295 infected in human HuH7 cells assessed as reduction in viral titer at 10 uM over 10 passage incubated for 72 hrs by resistance development assay relative to control; assay type: functional; settings: EDEN 3295, Huh-7, 72 h
Procedure, shortened: (§3)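 Resistance selection: DENV2-infected HuH7 cells were passaged under rising compound concentrations, 72 h per passage, up to P10. P10 viruses (parental or resistant clone) were expanded in C6/36 insect cells. Susceptibility was then tested in HuH7 at a single 10 μM dose, read as viral titer reduction versus control. Two independent experiments in duplicate; average ± SD.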

[13] = test system: dengue virus type 3; assay: Antiviral activity against Dengue virus 3 infected in human HuH7 cells assessed as reduction in virus replication incubated for 48 hrs by plaque reduction assay; assay type: functional, organism-based; settings: Huh-7, 48 h
[14] = test system: dengue virus type 2; assay: Inhibition of Dengue virus 2 NS5 assessed as reduction in NS5-3' UTR RNA at 25 uM incubated for 1 hr followed by 3' UTR RNA addition and measured after 20 mins by REMSA
Procedure, shortened: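 RNA electrophoretic mobility shift with DENV NS5 at 1.28 μM and RNA at 0.16 μM (RNA/NS5 1:8), compound at 25 μM, 37 °C. Order of addition: compound, then NS5, then RNA. Band shift from complex formation scored on gel.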

[15] = test system: dengue virus type 2; assay: Antiviral activity against Dengue virus 2 EDEN 3295 clone 4_R infected in human HuH7 cells assessed as reduction in viral titer at 10 uM over 10 passage incubated for 72 hrs by resistance development assay relative to control; assay type: functional; settings: EDEN 3295, Huh-7, 72 h; procedure, shortened: as §3
[16] = test system: dengue virus type 4; assay: Antiviral activity against Dengue virus 4 infected in human HuH7 cells assessed as reduction in virus replication incubated for 48 hrs by plaque reduction assay; assay type: functional, organism-based; settings: Huh-7, 48 h
[17] = test system: dengue virus type 2; assay: Antiviral activity against Dengue virus 2 EDEN 3295 infected in human HuH7 cells assessed as reduction in viral titer over 10 passages incubated for 72 hrs by resistance development assay; assay type: functional, organism-based; settings: EDEN 3295, Huh-7, 72 h; procedure, shortened: as §2

Structure (SMILES)	CC50 at 48 h [1]	EC50 [2]	IC50 [3]	inhibition [4]	selectivity ratio [5]	IC50 [6]	selectivity ratio [7]	inhibition [8]	EC50 [9]	EC50 [10]	EC50 [11]	inhibition at 10 µM [12]	EC50 [13]	inhibition [14]	inhibition at 10 µM [15]	EC50 [16]	EC50 [17]
O=C(N[C@@H](Cc1ccc(O)cc1)C(=O)O)c1cc(-c2ccccc2)c(=O)n2c1sc1ccc(OC3CCCCCC3)cc12	100 µM	3.7 µM	33.8 µM	30.5%	> 50	9.62 µM	30	92.1%	1.6 µM								
Cn1cc(C(=O)N[C@@H](Cc2ccc(O)cc2)C(=O)O)cc(-c2ccccc2)c1=O				35.6%				70.2%									
O=C(NCc1ccccc1)c1cc(-c2ccccc2)c(=O)n2c1sc1ccc(OC3CCCCC3)cc12								31.2%									
O=C(O)CCNC(=O)c1cc(-c2ccccc2)c(=O)n2c1sc1ccc(OC3CCCCC3)cc12	> 100 µM	3.5 µM	23.7 µM		> 100	37.8 µM	> 30	77.6%	1 µM	11.4 µM	7 µM	80%	7.8 µM	Active	20%	6.9 µM	5.3 µM
O=C(N[C@@H](Cc1ccc(O)cc1)C(=O)O)c1cc(-c2ccccc2)c(=O)n(-c2cccc(OC3CCCCC3)c2)c1				36.4%		81.3 µM		72.1%									
O=C(NCc1ccc(O)cc1)c1cc(-c2ccccc2)c(=O)n2c1sc1ccc(OC3CCCCC3)cc12	> 100 µM	1.8 µM			> 100		> 50	44.8%	1 µM					inactive			
O=c1c(-c2ccccc2)ccc2sc3ccc(OC4CCCCC4)cc3n12								6.3%						inactive			
O=C(N[C@@H](Cc1cccc(O)c1)C(=O)O)c1cc(-c2ccccc2)c(=O)n2c1sc1ccc(OC3CCCCC3)cc12	> 100 µM	2.9 µM	18.1 µM	12.6%	> 100	14.5 µM	> 30	94.1%	0.8 µM		3.2 µM		4.3 µM			5.9 µM	
C#C[C@@]1(O)[C@H](O)[C@@H](CO)O[C@H]1n1ccc2c(N)ncnc21	100 µM	1 µM			> 100		100		0.2 µM								
O=C(N[C@@H](Cc1ccc(O)cc1)C(=O)O)c1cc(-c2ccccc2)c(=O)n2c1sc1ccc(OC3CCCCC3)cc12	> 100 µM	2.1 µM	42.4 µM	40.7%	> 100	9.16 µM	> 50	93%	0.4 µM		2.8 µM		2.8 µM			1.7 µM	
O=C(NCCO)c1cc(-c2ccccc2)c(=O)n2c1sc1ccc(OC3CCCCC3)cc12	86.3 µM	1.9 µM		10%	43		43	63.3%	1.8 µM								
O=C(N[C@@H](CO)C(=O)O)c1cc(-c2ccccc2)c(=O)n2c1sc1ccc(OC3CCCCC3)cc12				44.8%		19.8 µM		97.5%									
